Data reported in ChEMBL document CHEMBL5058577, “EUbOPEN Chemogenomics Library 2 (Multiplex)” (2022).

System: U2OS
Experiment: Multiplex assay against U2OS
Assay type: toxicity, cell-based
Conditions: human
Method in brief: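 Cells were classed with CellPathfinder machine-learning gating, first as Hoechst high-intensity objects or normal cells, then (normal cells) as healthy, pyknosed or fragmented nuclei, and finally (pyknosed cells) as mitotic or apoptotic. Staining of live cells at seeding used Hoechst33342, BioTracker Green Microtubule Cytoskeleton Dye, MitoTracker Red and Annexin V Alexa Fluor 680, with imaging on a CQ1 microscope at 37°C and 5% CO2 after compound addition. Tubulin, mitochondrial-mass and membrane-permeability phenotypes are per cents of healthy-nucleus cells.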

[1] = 12 h, 1 µM, compound concentration 1 uM, replicate 1
[2] = 12 h, 1 µM, compound concentration 1 uM, replicate 2
[3] = 12 h, 10 µM, compound concentration 10 uM, replicate 1
[4] = 12 h, 10 µM, compound concentration 10 uM, replicate 2
[5] = 24 h, 1 µM, compound concentration 1 uM, replicate 1
[6] = 24 h, 1 µM, compound concentration 1 uM, replicate 2
[7] = 24 h, 10 µM, compound concentration 10 uM, replicate 1
[8] = 24 h, 10 µM, compound concentration 10 uM, replicate 2
[9] = 48 h, 1 µM, compound concentration 1 uM, replicate 1
[10] = 48 h, 1 µM, compound concentration 1 uM, replicate 2
[11] = 48 h, 10 µM, compound concentration 10 uM, replicate 1
[12] = 48 h, 10 µM, compound concentration 10 uM, replicate 2

## Br.CS(=O)(=O)Nc1c(O)ccc2c1CCCC2C1=NCCN1 (centres undefined)
[1]
  Population Apoptotic (%): 63%
  Population Fragmented Nuclei (%): 20%
  Population Healthy Nuclei (%): 75%
  Population Hoechst High Intensity Objects (%): 2%
  Population Membrane Permeable-Phenotype (%): 3%
  Population Mitochondria Different-Phenotype (%): 2%
  Population Mitotic Cells (%): 36%
  Population Normal (%): 97%
  Population Pyknosed Nuclei (%): 3%
  Population Tubulin-Different-Phenotype (%): 2%
  Total Cell Count: 288
[2]
  Population Apoptotic (%): 80%
  Population Fragmented Nuclei (%): 13%
  Population Healthy Nuclei (%): 82%
  Population Hoechst High Intensity Objects (%): 0%
  Population Membrane Permeable-Phenotype (%): 5%
  Population Mitochondria Different-Phenotype (%): 1%
  Population Mitotic Cells (%): 20%
  Population Normal (%): 100%
  Population Tubulin-Different-Phenotype (%): 1%
  Total Cell Count: 151
[3]
  Population Apoptotic (%): 69%
  Population Fragmented Nuclei (%): 36%
  Population Healthy Nuclei (%): 57%
  Population Hoechst High Intensity Objects (%): 1%
  Population Membrane Permeable-Phenotype (%): 8%
  Population Mitochondria Different-Phenotype (%): 0%
  Population Mitotic Cells (%): 30%
  Population Normal (%): 98%
  Population Pyknosed Nuclei (%): 6%
  Population Tubulin-Different-Phenotype (%): 1%
  Total Cell Count: 215
[4]
  Population Apoptotic (%): 100%
  Population Fragmented Nuclei (%): 22%
  Population Healthy Nuclei (%): 75%
  Population Hoechst High Intensity Objects (%): 0%
  Population Membrane Permeable-Phenotype (%): 6%
  Population Mitochondria Different-Phenotype (%): 6%
  Population Mitotic Cells (%): 0%
  Population Normal (%): 100%
  Population Pyknosed Nuclei (%): 2%
  Total Cell Count: 84
[5]
  Population Apoptotic (%): 76%
  Population Fragmented Nuclei (%): 18%
  Population Healthy Nuclei (%): 73%
  Population Hoechst High Intensity Objects (%): 2%
  Population Membrane Permeable-Phenotype (%): 3%
  Population Mitochondria Different-Phenotype (%): 2%
  Population Mitotic Cells (%): 23%
  Population Normal (%): 97%
  Population Pyknosed Nuclei (%): 7%
  Population Tubulin-Different-Phenotype (%): 2%
  Total Cell Count: 341
[6]
  Population Apoptotic (%): 92%
  Population Fragmented Nuclei (%): 14%
  Population Healthy Nuclei (%): 78%
  Population Hoechst High Intensity Objects (%): 1%
  Population Membrane Permeable-Phenotype (%): 7%
  Population Mitotic Cells (%): 7%
  Population Normal (%): 98%
  Population Tubulin-Different-Phenotype (%): 4%
  Total Cell Count: 185
[7]
  Population Apoptotic (%): 86%
  Population Fragmented Nuclei (%): 31%
  Population Healthy Nuclei (%): 62%
  Population Hoechst High Intensity Objects (%): 2%
  Population Membrane Permeable-Phenotype (%): 5%
  Population Mitochondria Different-Phenotype (%): 1%
  Population Mitotic Cells (%): 13%
  Population Normal (%): 97%
  Population Pyknosed Nuclei (%): 6%
  Population Tubulin-Different-Phenotype (%): 2%
  Total Cell Count: 240
[8]
  Population Apoptotic (%): 100%
  Population Fragmented Nuclei (%): 16%
  Population Healthy Nuclei (%): 80%
  Population Hoechst High Intensity Objects (%): 0%
  Population Membrane Permeable-Phenotype (%): 3%
  Population Mitochondria Different-Phenotype (%): 4%
  Population Mitotic Cells (%): 0%
  Population Normal (%): 100%
  Population Pyknosed Nuclei (%): 2%
  Population Tubulin-Different-Phenotype (%): 3%
  Total Cell Count: 103
[9]
  Population Apoptotic (%): 74%
  Population Fragmented Nuclei (%): 14%
  Population Healthy Nuclei (%): 78%
  Population Hoechst High Intensity Objects (%): 1%
  Population Membrane Permeable-Phenotype (%): 2%
  Population Mitochondria Different-Phenotype (%): 2%
  Population Mitotic Cells (%): 25%
  Population Normal (%): 98%
  Population Pyknosed Nuclei (%): 6%
  Population Tubulin-Different-Phenotype (%): 2%
  Total Cell Count: 484
[10]
  Population Apoptotic (%): 81%
  Population Fragmented Nuclei (%): 13%
  Population Healthy Nuclei (%): 76%
  Population Membrane Permeable-Phenotype (%): 5%
  Population Mitotic Cells (%): 18%
  Population Pyknosed Nuclei (%): 10%
  Population Tubulin-Different-Phenotype (%): 1%
  Total Cell Count: 253
[11]
  Population Apoptotic (%): 90%
  Population Fragmented Nuclei (%): 23%
  Population Healthy Nuclei (%): 70%
  Population Hoechst High Intensity Objects (%): 1%
  Population Membrane Permeable-Phenotype (%): 5%
  Population Mitochondria Different-Phenotype (%): 1%
  Population Mitotic Cells (%): 10%
  Population Normal (%): 98%
  Population Pyknosed Nuclei (%): 6%
  Population Tubulin-Different-Phenotype (%): 2%
  Total Cell Count: 333
[12]
  Population Apoptotic (%): 100%
  Population Fragmented Nuclei (%): 17%
  Population Healthy Nuclei (%): 74%
  Population Hoechst High Intensity Objects (%): 0%
  Population Membrane Permeable-Phenotype (%): 3%
  Population Mitochondria Different-Phenotype (%): 6%
  Population Mitotic Cells (%): 0%
  Population Normal (%): 100%
  Population Pyknosed Nuclei (%): 7%
  Total Cell Count: 152
